Broadly, the GI50 is the concentration at which growth is held to half of that of the control. Lower therefore signals greater sensitivity of the cells. The term TGI denotes the concentration at which net growth stops. A higher TGI goes with less potent growth arrest.

Type in all cases: functional
One assay relates to PSN1. Kind of assay: Cytotoxicity against human PSN1 cells after 48 hrs by sulforhodamine B assay. The following applies: PSN1, 48 h; for CC50: read-out: LC50 (the source's name). In outline: (§1)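 Human carcinoma lines (A-549 lung, MDA-MB-231 breast adenocarcinoma, HT-29 colorectal, PSN-1 pancreas). Cell survival estimated with the NCI algorithm. Three dose-response parameters derived: GI50 (50% growth inhibition vs control cells), TGI (total growth inhibition vs control) and LC50 (50% cell death vs control). GI50 calculated by a literature procedure.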
(Sulforhodamine B stains cellular protein and so reports cell mass.)

For another assay, the system named is MDA-MB-231. Briefly: Cytotoxicity against human MDA-MB-231 cells after 48 hrs by sulforhodamine B assay. The following applies: MDA-MB-231, 48 h; for CC50: read-out: LC50 (the source's name). Summed up:
as §1

The next assay deals with A549. Kind of assay: Cytotoxicity against human A549 cells after 48 hrs by sulforhodamine B assay. The following applies: A549, 48 h; for CC50: read-out: LC50 (the source's name). Summed up:
as §1

A further assay has as its system HT-29. Briefly: Cytotoxicity against human HT-29 cells after 48 hrs by sulforhodamine B assay. The following applies: HT-29, 48 h; for CC50: read-out: LC50 (the source's name). Summed up:
as §1

On to `COc1cccc2c1C(=O)c1c(O)c3c(c(O)c1C2=O)C[C@@](O)(C(=O)CO)C[C@@H]3O[C@H]1C[C@H](N)[C@H](O)[C@H](C)O1` [DOXORUBICIN], for which the GI50 in the assay with PSN1 is 200 nM; in the assay with MDA-MB-231 it was 200 nM; with A549 it was 200 nM; in the assay with HT-29, 300 nM. Moreover, the TGI worked out at 500 nM in the assay on PSN1, 500 nM with MDA-MB-231, 900 nM in the assay on A549 and 900 nM in the assay with HT-29. In addition, the CC50 in the assay on PSN1 is 3100 nM; in the assay with MDA-MB-231 it was 2400 nM; in the assay with A549, more than 17200 nM; in the assay with HT-29 it was more than 17200 nM.

Regarding `CO[C@H](C)[C@@H]1NC(=O)[C@H](CCC(N)=O)N(C)C(=O)[C@H](CC(C)C)NC(=O)[C@@H](CCCNC(=N)N)NC(=O)[C@@H](CO)NC(=O)[C@H](NC(=O)[C@@H](NC(=O)[C@H](O)[C@H](O)[C@H](CCCNC(=N)N)NC(=O)[C@@H](C)NC(=O)[C@H](C)[C@H](O)[C@H](C)C[C@H](C)CC(C)C)[C@@H](C)[C@@H](C)C(N)=O)[C@@H](C)OC(=O)[C@@H]2CCCCN2C(=O)[C@@H](CC(=O)O)NC1=O`, the concentration for 50% growth inhibition (GI50) came out at 200 nM in the assay with PSN1, 300 nM with MDA-MB-231, 400 nM with A549 and 600 nM with HT-29. Further, the TGI in the assay on PSN1 turned out to be 300 nM; in the assay with MDA-MB-231 it was 600 nM; in the assay with A549, 500 nM; in the assay with HT-29 it was 800 nM. For the same molecule, the CC50 is 600 nM in the assay on PSN1, 900 nM in the assay on MDA-MB-231, 700 nM with A549 and 1300 nM in the assay with HT-29.

Source of the values: ChEMBL document CHEMBL4130542, “Daedophamide, a Cytotoxic Cyclodepsipeptide from a Daedalopelta sp. Sponge Collected in Indonesia” (2017).
